# Source: PubChem BioAssay (Johns Hopkins Ion Channel Center)
# RGS4 inh = human RGS4 inhibition; P49798; HEK293 M3R/RGS4 inducible, Fluo-4 calcium flux; hits give high values; triggered by carbachol at its EC20; B-score at 10 µM; 310,000 compounds, 0.45% hits; AID 463165;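 active = B-score, a plate-corrected calcium signal, over three deviations above library mean, with baseline fluorescence within five deviations of library mean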;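 note: RGS4 expression induced by doxycycline in cells with stable M3 receptor; B-score is computed from the integrated fluorescence ratio over baseline after carbachol; higher B-score means a larger calcium signal and so more RGS4 inhibition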
# Target sequence (P49798 whole entry, looked up): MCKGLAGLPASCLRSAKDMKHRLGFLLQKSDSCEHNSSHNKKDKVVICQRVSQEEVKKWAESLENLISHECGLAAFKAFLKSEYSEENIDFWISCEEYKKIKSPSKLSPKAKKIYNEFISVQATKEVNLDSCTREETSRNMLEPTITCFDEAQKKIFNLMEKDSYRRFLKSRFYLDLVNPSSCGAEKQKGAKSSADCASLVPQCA
# MrgX1 allo act = allosterically activates human MrgX1 receptor signaling; B-score at 10 µM; MrgX1-HEK293, Fluo-4 calcium flux, FDSS; hits give high values; 310,000 compounds, 0.63% hits;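 active = plate-corrected calcium response at least 3 library SD above typical, normal starting fluorescence, not activating the receptor alone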;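 note: compound read alongside a low EC10 to EC30 dose of BAM8-22 agonist; peak minus trough fluorescence over baseline measured at the second addition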
# Target sequence (Q96LB2 whole entry, looked up): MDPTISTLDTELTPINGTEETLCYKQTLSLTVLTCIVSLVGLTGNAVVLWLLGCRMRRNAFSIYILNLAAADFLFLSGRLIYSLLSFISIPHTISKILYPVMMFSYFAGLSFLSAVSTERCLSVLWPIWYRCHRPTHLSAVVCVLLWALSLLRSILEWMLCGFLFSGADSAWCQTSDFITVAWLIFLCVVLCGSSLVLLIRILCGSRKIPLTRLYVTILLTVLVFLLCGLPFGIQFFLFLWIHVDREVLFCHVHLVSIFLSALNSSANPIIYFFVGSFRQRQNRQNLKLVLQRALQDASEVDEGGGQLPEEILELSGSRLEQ
# RGS4 act = RGS4 potentiation or activation; B-score at 10 µM; 310,000 compounds, 0.92% hits; HEK293 M3R/inducible RGS4, carbachol calcium flux Fluo4; hits give low values;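 active = B-score of the integrated calcium signal more than 4 SD below the library mean, with starting fluorescence not abnormally high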;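 note: negative B-score means reduced calcium response which marks RGS4 activation or potentiation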
#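 Also added: carbachol at ECmax as muscarinic agonist stimulus; Assay system: HEK293 cells with stable M3R and inducible RGS4; Timing: overnight RGS4 induction, 30 min dye load 37 °C, 20 min compound RT; Measured by: Fluo4-AM (2 µM) calcium-flux fluorescence, kinetic read.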
# MrgX1 ag = agonists of human MrgX1 receptor. Q96LB2. MrgX1-HEK293 cells, Fluo-4 calcium fluorescence, agonist mode; hits give high values. B-score at 10 µM. 310,000 compounds, 0.44% hits. AID 588627;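 active = calcium response B-score plate-corrected fluorescence ratio at least 3 library SD, with starting fluorescence B-score inside 5 SD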
#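 System – MrgX1-expressing HEK293 cells · Incubation – cells plated overnight, dye loaded 0.5 h 37 °C, 0.5 h room temperature · Technique – kinetic Fluo-4 NW fluorescence of intracellular calcium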
# MrgX1 antag = antagonists of human MrgX1 receptor | 310,000 compounds, 1.3% hits | Q96LB2 | MRGX1-HEK293 calcium flux, Fluo-4, BAM8-22 antagonism; hits give low values | B-score at 10 µM;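 active = calcium-response B-score plate-corrected more than 3 library SD below zero, starting fluorescence within 5 deviations, no agonist response on first addition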;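 note: peak minus trough fluorescence over baseline after final BAM8-22 challenge near maximal dose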
# An asterisk follows results filed as active; i = inactive; . = no result given. Sampled rows, rich in hits. Any-hit rate of the full collection: about 3.5%.
SMILES,RGS4 inh,MrgX1 allo act,RGS4 act,MrgX1 ag,MrgX1 antag
O=C(O)/C=C/c1ccc(OCc2cccc(F)c2)cc1,i,i,i,i,-5.45*
COc1ccc(C(=O)NCCc2nnc3ccc(SCC(=O)N4CCCCC4)nn23)cc1,i,i,i,i,i
O=C(Nc1ccon1)c1ccc(Cl)s1,i,i,i,i,i
Cc1ccc(-n2cc(-c3ccccc3)c3c(N4CCOCC4)ncnc32)cc1,i,.,-7.28*,.,.
Clc1ccccc1-c1nc(-c2ccncc2)no1,i,i,i,i,i
Cc1ccc(NC(=S)N(CCCN2CCOCC2)Cc2cccnc2)cc1C,i,i,i,i,i
CCOc1ccc(NCc2nnc(SCC(=O)Nc3nc(-c4ccccc4)cs3)n2-c2ccccc2)cc1,i,i,i,i,i
O=C1C(=C2CCCCC2)SC(=S)N1Cc1ccco1,i,i,-7.91*,i,i
N#C/C(=C\c1ccc(Cl)cc1)c1nc2ncccc2[nH]1,i,18.8*,i,i,i
CC1(C)Cc2c(cnn2-c2cccc(F)c2)C(NC(=O)CCc2cnccn2)C1 (stereo not given),i,i,i,i,i
CCn1cc(C2=NOC(C(=O)Nc3cccc(C(C)=O)c3)C2)c(C)n1 (stereo not given),i,i,i,i,-4.82*
CN(C)c1ccc2nc3ccc(=[N+](C)C)cc-3sc2c1,i,i,-7.55*,i,i
CCC(C)[C@H](NC(=O)[C@H](Cc1ccccc1)n1c(=O)[nH]c2ccccc2c1=O)C(=O)NCC1CCC(C(=O)O)CC1 (stereo not given in full),i,i,i,i,i
COc1cc([N+](=O)[O-])ccc1NC(=O)NNC(=O)c1sccc1C,i,i,i,i,i
O=C(Cn1cncn1)c1ccccc1Br,i,i,i,i,i
O=C(O)c1ccc(Nc2ncnc3scc(-c4ccccc4)c23)cc1,i,i,i,29.5*,i
CCN(CC)CCn1c(=S)[nH]c2cc(C(=O)N3CC=C(c4ccccc4)CC3)ccc2c1=O,i,8.46*,i,i,i
CCOc1ccc(CCNC(=O)c2cccc(S(=O)(=O)N3CC(C)OC(C)C3)c2)cc1OCC (stereo not given),i,i,i,i,-6.47*
COc1cc(/C=C2/SC(=S)N(c3c(C)n(C)n(-c4ccccc4)c3=O)C2=O)ccc1O,i,i,i,35.7*,i
CCCCCc1ccc(OCCCC[n+]2ccc(C)cc2)c(CCCCC)c1,i,i,i,i,i
CCOC(=O)C1=C(COC(=O)/C=C/c2cccc(OC)c2)NC(=O)NC1C (stereo not given),i,i,-6.96*,i,i
O=C(NCCO)C(=O)Nc1cc2c3c(c1)CC(=O)N3CCC2,i,i,i,i,i
CCOC(=O)N1CCN(C(=O)c2cc3c(-c4cccc(OC)c4)nn(C)c3s2)CC1,i,i,-7.12*,i,i
COc1ccc(-c2cc(C(=O)N(C)Cc3ccccc3F)c3ccccc3n2)cc1OC,i,i,-8.25*,i,i
CNC(=O)/C(C#N)=C/c1ccc(-c2ccc(OC)cc2[N+](=O)[O-])o1,i,i,i,i,-5.25*
SMILES,RGS4 inh,MrgX1 allo act,RGS4 act,MrgX1 ag,MrgX1 antag
O=C(NCc1ccccn1)c1cccc(NS(=O)(=O)c2cccc(F)c2)c1,i,i,i,i,i
O=c1c(Cl)c(N2CCOCC2)cnn1-c1nc2ccccc2[nH]1,i,i,i,i,-7.07*
COc1ccc(/C=N/OCC(=O)N2CCCC2)c(OC)c1,i,i,i,i,i
CC1Cc2ccccc2N1CC(=O)NCc1ccccc1Cl (stereo not given),i,i,i,i,i
COc1ccccc1Oc1ccc(S(=O)(=O)N2CCCCC2C)cc1 (stereo not given),i,i,i,i,i
NC(=O)c1nnsc1Sc1c(C(N)=O)nnn1-c1cccc(N)c1,i,i,i,i,i
N#CC1=C(N)Oc2cc(O)ccc2C1c1ccccc1 (stereo not given),i,i,i,i,i
NS(=O)(=O)c1ccc(Oc2ccc(S(N)(=O)=O)cc2)cc1,i,i,i,i,i
COCc1cc(Sc2cccc(Cl)c2Cl)nc(-c2ccccc2)n1,i,8.03*,i,i,i
C=CCNC(=O)c1ccccc1NC(=O)C1COc2ccccc2O1 (stereo not given),i,i,i,i,i
COc1cc(/C=C(\C#N)c2nc3ccccc3[nH]2)cc(OC)c1O,i,i,i,43.9*,i
O=C(CCCCCNc1nc(=S)[nH]c2ccccc12)NCCc1c[nH]c2ccccc12,i,i,i,i,i
COc1ccccc1N(CC(=O)N1CCCCCC1)S(=O)(=O)c1ccc(C)cc1,i,i,i,i,i
COc1ccc(C(=O)/C=C2/C(=O)Nc3ccccc32)c(OC)c1,i,i,i,i,i
COc1ccc(Cl)cc1S(=O)(=O)N1CCCC(C(=O)N2CCCC2)C1 (stereo not given),i,i,i,i,i
CN(C)S(=O)(=O)c1cccc(-c2nn(-c3ccccc3)cc2/C=C2\SC(=S)NC2=O)c1,.,16.9*,.,i,i
Cc1cc(=O)c2cc3nc(-c4cccnc4)oc3c(Br)c2o1,i,i,i,i,i
COc1ccc(Cc2nc3ccc(C(=O)N4C[C@@H](C)O[C@@H](C)C4)cc3o2)cc1OC,i,i,i,i,i
CCCCCc1ccc(OCCCC[n+]2cccc(C)c2)c(CCCCC)c1,i,i,-8.71*,i,i
COc1ccc(C(=O)Nc2cc(C(C)=O)c(/C=C/N(C)C)oc2=O)cc1,i,i,i,i,-5.28*
CC1(C)CC(=O)C=C(NCc2ccccc2)C1,i,i,i,i,i
CCCOc1ccc(C(=O)NNC(=S)NC(=O)c2ccccc2[N+](=O)[O-])cc1,i,8.39*,i,i,i
Cc1cc2c(=O)oc(-c3ccc(F)cc3)nc2s1,i,i,i,i,-23.4*
COc1cc(/C=N/NC(=O)NC23CC4CC(CC(C4)C2)C3)ccc1OCC(N)=O,i,i,-8.1*,i,i
